# Test results from ChEMBL document CHEMBL4765405, “Design, synthesis and biological activities of novel pleuromutilin derivatives with a substituted triazole moiety as potent antibacterial agents” (Eur J Med Chem, 2020).
# What was measured:
# Format in all cases: functional
# Staphylococcus aureus [1] = assay: Antibacterial activity against methicillin-resistant Staphylococcus aureus ATCC 43300 after 24 hrs by CLSI based broth micro dilution method
# How it was run: (§1)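 Broth microdilution run per CLSI. MRSA ATCC 43300 served as the QC strain, with the CLSI QC range as reference. S. aureus AD3 and 144 are clinical isolates from Guangdong Province. Pleuromutilin and tiamulin were run as reference drugs.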
# Staphylococcus aureus [2] = assay: Antibacterial activity against Staphylococcus aureus ATCC 29213 after 24 hrs by CLSI based broth micro dilution method; how it was run: as §1
# Staphylococcus aureus [3] = assay: Antibacterial activity against Staphylococcus aureus AD3 after 24 hrs by CLSI based broth micro dilution method
# How it was run: (§2)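 CLSI broth microdilution MIC against S. aureus ATCC 43300 (MRSA), ATCC 29213, clinical isolates AD3 and 144 (Guangdong Province), and E. coli ATCC 25922; ATCC 43300 served as QC strain, with the CLSI quality control range as reference.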
# Staphylococcus aureus [4] = assay: Antibacterial activity against Staphylococcus aureus 144 after 24 hrs by CLSI based broth micro dilution method; how it was run: as §1
# Escherichia coli [5] = assay: Antibacterial activity against Escherichia coli ATCC 25922 after 24 hrs by CLSI based broth micro dilution method; how it was run: as §2
# Staphylococcus aureus [6] = assay: Bactericidal activity against methicillin-resistant Staphylococcus aureus ATCC 43300 preincubated 16 to 20 hrs followed by subculturing and measured after over night
# How it was run: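 MBC determined by the CLSI broth microdilution method against MRSA ATCC 43300, with ATCC 43300 also serving as the QC strain. Pleuromutilin and tiamulin were reference drugs.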
# Staphylococcus aureus [7] = assay: Bactericidal activity against Staphylococcus aureus ATCC 29213 preincubated 16 to 20 hrs followed by subculturing and measured after over night
# How it was run: (§3)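 MBC by CLSI broth microdilution on the same strain panel: S. aureus ATCC 43300, ATCC 29213, clinical isolates AD3 and 144, E. coli ATCC 25922; ATCC 43300 served as QC strain.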
# Staphylococcus aureus [8] = assay: Bactericidal activity against Staphylococcus aureus AD3 preincubated 16 to 20 hrs followed by subculturing and measured after over night; how it was run: as §3
# Staphylococcus aureus [9] = assay: Bactericidal activity against Staphylococcus aureus 144 preincubated 16 to 20 hrs followed by subculturing and measured after over night; how it was run: as §3
# Escherichia coli [10] = assay: Bactericidal activity against Escherichia coli ATCC 25922 preincubated 16 to 20 hrs followed by subculturing and measured after over night; how it was run: as §3
# [11] = Ratio of MBC for bactericidal activity against methicillin-resistant Staphylococcus aureus ATCC 43300 to MIC for antibacterial activity against methicillin-resistant Staphylococcus aureus ATCC 4330
SMILES,MIC (Staphylococcus aureus [1]) [µg/mL],MIC (Staphylococcus aureus [2]) [µg/mL],MIC (Staphylococcus aureus [3]) [µg/mL],MIC (Staphylococcus aureus [4]) [µg/mL],MIC (Escherichia coli [5]) [µg/mL],MBC (Staphylococcus aureus [6]) [µg/mL],MBC (Staphylococcus aureus [7]) [µg/mL],MBC (Staphylococcus aureus [8]) [µg/mL],MBC (Staphylococcus aureus [9]) [µg/mL],MBC (Escherichia coli [10]) [µg/mL],Ratio [11]
C=C[C@]1(C)C[C@@H](OC(=O)CSc2ccccc2NC(=O)Cn2cc(CN3CCN(c4ccc(F)cc4)CC3)nn2)[C@]2(C)[C@H](C)CC[C@]3(CCC(=O)[C@H]32)[C@@H](C)[C@@H]1O,1,0.5,0.5,1,> 32,1,0.5,1,2,> 32,1
C=C[C@]1(C)C[C@@H](OC(=O)CSc2ccccc2NC(=O)Cn2cc(CN3CCN(c4ccccc4F)CC3)nn2)[C@]2(C)[C@H](C)CC[C@]3(CCC(=O)[C@H]32)[C@@H](C)[C@@H]1O,1,0.5,0.5,1,> 32,2,1,1,1,> 32,1
C=C[C@]1(C)C[C@@H](OC(=O)CSc2ccccc2NC(=O)Cn2cc(CN3CCN(c4ccccc4C)CC3)nn2)[C@]2(C)[C@H](C)CC[C@]3(CCC(=O)[C@H]32)[C@@H](C)[C@@H]1O,1,1,2,1,> 32,1,2,4,4,> 32,1
C=C[C@]1(C)C[C@@H](OC(=O)CSc2ccccc2NC(=O)Cn2cc(CN3CCN(c4cccc(F)c4)CC3)nn2)[C@]2(C)[C@H](C)CC[C@]3(CCC(=O)[C@H]32)[C@@H](C)[C@@H]1O,1,0.5,0.5,1,> 32,2,0.5,1,2,> 32,1
C=C[C@]1(C)C[C@@H](OC(=O)CSc2ccccc2NC(=O)Cn2cc(CN3CCN(c4ccc(Cl)cc4)CC3)nn2)[C@]2(C)[C@H](C)CC[C@]3(CCC(=O)[C@H]32)[C@@H](C)[C@@H]1O,0.5,1,2,2,> 32,1,4,4,2,> 32,1
C=C[C@]1(C)C[C@@H](OC(=O)CSc2ccccc2NC(=O)Cn2cc(CN3CCN(c4ccccc4O)CC3)nn2)[C@]2(C)[C@H](C)CC[C@]3(CCC(=O)[C@H]32)[C@@H](C)[C@@H]1O,0.5,1,1,1,> 32,1,1,2,2,> 32,1
C=C[C@]1(C)C[C@@H](OC(=O)CSc2ccccc2NC(=O)Cn2cc(CN3CCN(c4cccc(C)c4)CC3)nn2)[C@]2(C)[C@H](C)CC[C@]3(CCC(=O)[C@H]32)[C@@H](C)[C@@H]1O,1,1,2,1,> 32,1,2,4,8,> 32,1
C=C[C@]1(C)C[C@@H](OC(=O)CSc2ccccc2NC(=O)Cn2cc(CN3CCN(c4ccccc4OC)CC3)nn2)[C@]2(C)[C@H](C)CC[C@]3(CCC(=O)[C@H]32)[C@@H](C)[C@@H]1O,0.5,1,1,1,> 32,1,2,2,4,> 32,1
C=C[C@]1(C)C[C@@H](OC(=O)CSc2ccccc2NC(=O)Cn2cc(CN3CCN(c4ccc(C)cc4)CC3)nn2)[C@]2(C)[C@H](C)CC[C@]3(CCC(=O)[C@H]32)[C@@H](C)[C@@H]1O,1,0.5,1,1,> 32,4,0.5,2,2,> 32,1
C=C[C@]1(C)C[C@@H](OC(=O)CSc2ccccc2NC(=O)Cn2cc(CN3CCCCC3)nn2)[C@]2(C)[C@H](C)CC[C@]3(CCC(=O)[C@H]32)[C@@H](C)[C@@H]1O,0.5,0.5,0.5,1,> 32,2,0.5,0.5,1,> 32,1
